Experimental data taken from ChEMBL document CHEMBL1275586, “Phenotypic susceptibility to bevirimat in isolates from HIV-1-infected patients without prior exposure to bevirimat” (Antimicrob Agents Chemother, 2010).

Columns and labels:
[1] = system: Human immunodeficiency virus 1; assay: Antiviral activity against Human immunodeficiency virus 1 LAI infected in human MT-2 cells by XTT-assay; format: functional, organism-based; conditions: MT2
Summary of the method: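 Recombinant virus produced by transfecting 7 μg viral plasmid (pXXLAI backbone; patient-derived SfoI-XmaI fragment for isolates) into 293T cells. Supernatant harvested 2 days later. 2.4 million MT-2 cells infected at 37°C with virus giving XTT signal-to-noise 2.5–4.0, then plated ≈17,000 cells/well with drug dilutions. After 5 days at 37°C, 5% CO2, 1.67 mg/ml XTT added for 1 h. A450–A650 read; EC50 from cell-death curves.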

[2] = system: Human immunodeficiency virus 1; assay: Antiviral activity against Human immunodeficiency virus 1 isolate 36 harboring Gag-SP1 […], A374N and T375A mutant gene infected in human MT-2 cells by XTT assay relative to wild-type; format: functional, MT2
Summary of the method: (§1)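 Patient Gag-protease (SfoI-XmaI) fragments were ligated into the pXXLAI backbone, with colonies pooled to keep quasispecies. Virus came from 293T transfection, harvested at 2 days. MT-2 infection at 37°C used an input giving XTT signal-to-noise of 2.5–4.0 (≈MOI 0.001). Cells at ≈17,000/well with drug dilutions, 5 days, 37°C; XTT 1 h, A450–650. EC50 from % cell death; fold change vs wild-type LAI.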

[3] = system: Human immunodeficiency virus 1; assay: Antiviral activity against antiretroviral-pretreated PI-resistant Human immunodeficiency virus 1 isolate 28 infected in human MT-2 cells by XTT assay relative to wild-type; format: functional, MT2
Summary of the method: (§2)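 Patient-derived Gag fragments were pooled as bacterial colonies to keep quasispecies diversity and ligated into the pXXLAI (HIV-1 LAI) backbone. Virus was made by transfecting 293T cells and harvesting supernatant 2 days later. MT-2 cells were infected at 37°C with an inoculum titrated to give an XTT signal-to-noise of 2.5–4.0. Cells were plated into drug dilutions, incubated 5 days at 37°C, and read by XTT absorbance (450−650 nm). EC50 was taken from percent cell death and expressed as fold change versus wild-type LAI.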

[4] = system: Human immunodeficiency virus 1; assay: Antiviral activity against antiretroviral-pretreated PI-resistant Human immunodeficiency virus 1 isolate 7 infected in human MT-2 cells by XTT assay relative to wild-type; format: functional, MT2; summary of the method: as §2
[5] = system: Human immunodeficiency virus 1; assay: Antiviral activity against Human immunodeficiency virus 1 isolate 2 harboring Gag-capsid A146P, S173A, V215L, E230D, N252S, L268M and A340G mutant gene and protease L10I, I15V, K20R, M36I, S37N, M46I, L63P, V82A, N83H, I84V, I85T and L90M mutant gene infected in human MT-2 cells by XTT-assay relative to wild-type; format: functional, MT2; summary of the method: as §1
[6] = system: Human immunodeficiency virus 1; assay: Antiviral activity against Human immunodeficiency virus 1 isolates harboring Gag-SP-1 V370A mutant gene relative to wild-type; format: functional
Summary of the method: (§3)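 Site-directed mutants were made by two-round overlap PCR into the pXXLAI (HIV-1 LAI) backbone from an individual clone, then transfected into 293T cells, with supernatant harvested at 2 days. MT-2 cells were infected at an input giving an XTT signal-to-noise of 2.5–4.0, plated at ≈17,000 cells/well with drug dilutions, and read by XTT after 5 days. EC50 from % cell death; fold change vs wild-type LAI.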

[7] = system: Human immunodeficiency virus 1; assay: Antiviral activity against antiretroviral-pretreated Human immunodeficiency virus 1 isolate 22 infected in human MT-2 cells by XTT assay relative to wild-type; format: functional, MT2; summary of the method: as §2
[8] = system: Human immunodeficiency virus 1; assay: Antiviral activity against antiretroviral-pretreated PI-resistant Human immunodeficiency virus 1 isolate 5 harboring Gag-SP1 Q369H and T375N mutant gene infected in human MT-2 cells by XTT assay relative to wild-type; format: functional, MT2; summary of the method: as §2
[9] = system: Human immunodeficiency virus 1; assay: Antiviral activity against Human immunodeficiency virus 1 isolate 1 harboring Gag-SP-1 S368, V370 and deletion at T371 in Gag-SP-1 mutant infected in human MT-2 cells by XTT-assay relative to wild-type; format: functional, MT2; summary of the method: as §1
[10] = system: Human immunodeficiency virus 1; assay: Antiviral activity against Human immunodeficiency virus 1 isolate 35 harboring Gag-capsid G357S mutant gene and Gag-SP1 V370A, T371Q, N372S, T375N and I376M mutant gene infected in human MT-2 cells by XTT assay relative to wild-type; format: functional, MT2; summary of the method: as §1
[11] = system: Human immunodeficiency virus 1; assay: Antiviral activity against Human immunodeficiency virus 1 isolate 7 harboring Gap-SP-1 V362I mutant infected in human MT-2 cells by XTT-assay relative to wild-type; format: functional, MT2; summary of the method: as §1
[12] = system: Human immunodeficiency virus 1; assay: Antiviral activity against antiretroviral-pretreated Human immunodeficiency virus 1 isolate 12 harboring Gag-capsid G357S and V362I mutant gene infected in human MT-2 cells by XTT assay relative to wild-type; format: functional, MT2; summary of the method: as §2
[13] = system: Human immunodeficiency virus 1; assay: Antiviral activity against Human immunodeficiency virus 1 isolate 30 infected in human MT-2 cells by XTT assay relative to wild-type; format: functional, MT2
[14] = system: Human immunodeficiency virus 1; assay: Antiviral activity against antiretroviral-pretreated PI-resistant Human immunodeficiency virus 1 isolate 3 harboring Gag-capsid G357S mutant gene, Gag-Sp-1 V370A and N372H mutant gene and deletion at T371 in Gag-SP-1 infected in human MT-2 cells by XTT assay relative to wild-type; format: functional, MT2; summary of the method: as §2
[15] = system: Human immunodeficiency virus 1; assay: Antiviral activity against Human immunodeficiency virus 1 isolate 4 harboring Gag-capsid A146P, V159I, V215L, I223G/V, P255A, E312D and G357S mutant gene and protease L10R, S37N, M46L, I62V, L63P, A71V, V82T, L90M and I93L mutant gene infected in human MT-2 cells by XTT-assay relative to wild-type; format: functional, MT2; summary of the method: as §1
[16] = system: Human immunodeficiency virus 1; assay: Antiviral activity against Human immunodeficiency virus 1 isolates harboring deletion at T371 in Gag-SP-1 relative to wild-type; format: functional; summary of the method: as §3
[17] = system: Human immunodeficiency virus 1; assay: Antiviral activity against Human immunodeficiency virus 1 isolate 29 harboring Gag-capsid I138M, A146P, R286K and A326S mutant gene and protease L10F, I13V, V32I, M36L, S37N, M46I, I47V, I62V, L63P, A71I, I72V and V82A mutant gene infected in human MT-2 cells by XTT-assay relative to wild-type; format: functional, MT2; summary of the method: as §1
[18] = system: Human immunodeficiency virus 1; assay: Antiviral activity against antiretroviral-pretreated PI-resistant Human immunodeficiency virus 1 isolate 27 harboring infected in human MT-2 cells by XTT assay relative to wild-type
[19] = system: Human immunodeficiency virus 1; assay: Antiviral activity against Human immunodeficiency virus 1 isolate 38 harboring Gag-SP1 V370A, N372S/G, S373P/T/Q/K, A374A/G/T/S, T375A and I376M mutant gene infected in human MT-2 cells by XTT assay relative to wild-type; format: functional, MT2; summary of the method: as §1
[20] = system: Human immunodeficiency virus 1; assay: Antiviral activity against Human immunodeficiency virus 1 isolate 32 harboring Gag-SP1 V370I and N372G mutant gene infected in human MT-2 cells by XTT assay relative to wild-type; format: functional, MT2; summary of the method: as §1
[21] = system: Human immunodeficiency virus 1; assay: Antiviral activity against antiretroviral-pretreated PI-resistant Human immunodeficiency virus 1 isolate 4 harboring Gag-capsid G357S mutant gene and Gag-Sp-1 N372A, A374T and T375N mutant gene infected in human MT-2 cells by XTT assay relative to wild-type

C=C(C)[C@@H]1CC[C@]2(C(=O)O)CC[C@]3(C)[C@H](CC[C@@H]4[C@@]5(C)CC[C@H](OC(=O)CC(C)(C)C(=O)O)C(C)(C)[C@@H]5CC[C@]43C)[C@@H]12 [BEVIRIMAT]
EC50 [1]: 34 nM
fold change (FC) [2]: 1.8
fold change (FC) [3]: 1.3
fold change (FC) [4]: 1
fold change (FC) [5]: >100
fold change (FC) [6]: >151.4
fold change (FC) [7]: 0.7
fold change (FC) [8]: 2.2
fold change (FC) [9]: 0.6
fold change (FC) [10]: >100
fold change (FC) [11]: >100
fold change (FC) [12]: >100
fold change (FC) [13]: 5.2
fold change (FC) [14]: >100
fold change (FC) [15]: >100
fold change (FC) [16]: 52.2
fold change (FC) [17]: >100
fold change (FC) [18]: 36
fold change (FC) [19]: >100
fold change (FC) [20]: 0.9
fold change (FC) [21]: >100
